Laboratory results from ChEMBL document CHEMBL3351243, “Novel inhibitors of human histone deacetylases: design, synthesis and bioactivity of 3-alkenoylcoumarines” (Bioorg Med Chem Lett, 2014).
Calls of active or inactive are those of the source. No cut-off for these calls is given here.

Key:
[1] = target: T1, Histone deacetylase (Homo sapiens) (UniProt Q13547+O15379+Q9UBN7+Q92769+Q9UQL6+Q8WUI4+Q9BY41+Q96DB2+P56524+Q9UKV0+Q969S8); experiment: Inhibition of HDAC in human K562 cells nuclear extracts at 100 uM; assay type: cell-free
In short: (§1)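 Total HDAC activity was measured in vitro on K-562 nuclear extracts with compound at 100 µM. Values are the mean percent change from two independent experiments.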

Histone deacetylase 1 = Histone deacetylase 1 (Homo sapiens, UniProt Q13547); experiment: Inhibition of HDAC1 (unknown origin)
Chain of Histone deacetylase 1 (Q13547 whole entry): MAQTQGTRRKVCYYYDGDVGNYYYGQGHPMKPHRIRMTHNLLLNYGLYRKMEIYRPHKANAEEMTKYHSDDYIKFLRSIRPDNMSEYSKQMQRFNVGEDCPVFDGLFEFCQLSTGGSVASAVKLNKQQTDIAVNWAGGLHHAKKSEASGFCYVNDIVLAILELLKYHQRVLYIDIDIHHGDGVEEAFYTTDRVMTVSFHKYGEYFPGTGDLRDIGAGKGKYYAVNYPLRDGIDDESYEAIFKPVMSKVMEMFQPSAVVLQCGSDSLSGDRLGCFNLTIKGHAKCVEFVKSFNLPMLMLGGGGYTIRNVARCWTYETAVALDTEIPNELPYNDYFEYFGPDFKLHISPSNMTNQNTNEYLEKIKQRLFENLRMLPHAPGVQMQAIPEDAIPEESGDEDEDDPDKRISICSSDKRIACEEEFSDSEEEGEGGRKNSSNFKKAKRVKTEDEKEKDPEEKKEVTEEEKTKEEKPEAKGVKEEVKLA
In short: (§2)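 Activity of individual HDAC isoenzymes (classes I, IIb and IV) was measured in vitro with compound. IC50 values come from two independent experiments.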

Histone deacetylase 2 = Histone deacetylase 2 (Homo sapiens, UniProt Q92769); experiment: Inhibition of HDAC2 (unknown origin); in short: as §2
Chain of Histone deacetylase 2 (Q92769 whole entry): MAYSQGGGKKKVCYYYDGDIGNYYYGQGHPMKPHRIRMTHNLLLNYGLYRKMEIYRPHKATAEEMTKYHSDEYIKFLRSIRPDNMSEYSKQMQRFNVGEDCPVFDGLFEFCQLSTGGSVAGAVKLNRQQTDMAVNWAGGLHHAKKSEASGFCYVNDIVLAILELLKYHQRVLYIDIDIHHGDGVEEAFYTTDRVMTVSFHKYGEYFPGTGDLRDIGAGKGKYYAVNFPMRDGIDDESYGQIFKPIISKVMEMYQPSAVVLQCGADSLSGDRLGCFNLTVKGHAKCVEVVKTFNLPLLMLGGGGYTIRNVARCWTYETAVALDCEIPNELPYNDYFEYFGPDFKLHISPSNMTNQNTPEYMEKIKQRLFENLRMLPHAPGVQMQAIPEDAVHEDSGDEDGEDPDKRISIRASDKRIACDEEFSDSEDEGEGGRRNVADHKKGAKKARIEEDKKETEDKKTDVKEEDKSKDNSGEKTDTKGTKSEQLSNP

Histone deacetylase 3 = Histone deacetylase 3 (Homo sapiens, UniProt O15379); experiment: Inhibition of HDAC3 (unknown origin); in short: as §2
Chain of Histone deacetylase 3 (O15379 whole entry): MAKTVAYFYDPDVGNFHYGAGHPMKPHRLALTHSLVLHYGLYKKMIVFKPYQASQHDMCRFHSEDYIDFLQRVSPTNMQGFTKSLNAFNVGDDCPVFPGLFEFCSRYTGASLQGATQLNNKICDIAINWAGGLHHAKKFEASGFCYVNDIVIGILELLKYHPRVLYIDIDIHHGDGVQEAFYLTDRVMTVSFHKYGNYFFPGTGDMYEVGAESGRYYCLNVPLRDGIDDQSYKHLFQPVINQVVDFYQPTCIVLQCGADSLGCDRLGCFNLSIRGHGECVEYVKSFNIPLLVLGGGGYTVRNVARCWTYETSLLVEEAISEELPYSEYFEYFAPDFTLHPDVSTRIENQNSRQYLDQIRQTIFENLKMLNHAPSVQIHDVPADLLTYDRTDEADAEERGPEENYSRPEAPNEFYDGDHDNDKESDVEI

Histone deacetylase 8 = target: T2, Histone deacetylase 8 (Homo sapiens, UniProt Q9BY41); experiment: Inhibition of HDAC8 (unknown origin); in short: as §2
T2 sequence (Q9BY41 whole entry): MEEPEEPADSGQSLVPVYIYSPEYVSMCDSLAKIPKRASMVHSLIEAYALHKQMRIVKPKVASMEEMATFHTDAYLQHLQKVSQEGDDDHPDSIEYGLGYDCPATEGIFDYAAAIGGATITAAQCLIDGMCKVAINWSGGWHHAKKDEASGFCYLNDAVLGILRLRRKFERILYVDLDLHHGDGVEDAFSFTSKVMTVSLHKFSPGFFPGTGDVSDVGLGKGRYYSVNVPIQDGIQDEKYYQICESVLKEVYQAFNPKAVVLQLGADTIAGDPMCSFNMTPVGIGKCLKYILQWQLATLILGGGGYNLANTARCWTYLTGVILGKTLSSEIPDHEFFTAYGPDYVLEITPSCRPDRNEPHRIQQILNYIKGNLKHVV

[2] = target: T3, Protein deacetylase HDAC6 (Homo sapiens, UniProt Q9UBN7); experiment: Inhibition of HDAC6 (unknown origin); in short: as §2
T3 sequence (Q9UBN7 whole entry): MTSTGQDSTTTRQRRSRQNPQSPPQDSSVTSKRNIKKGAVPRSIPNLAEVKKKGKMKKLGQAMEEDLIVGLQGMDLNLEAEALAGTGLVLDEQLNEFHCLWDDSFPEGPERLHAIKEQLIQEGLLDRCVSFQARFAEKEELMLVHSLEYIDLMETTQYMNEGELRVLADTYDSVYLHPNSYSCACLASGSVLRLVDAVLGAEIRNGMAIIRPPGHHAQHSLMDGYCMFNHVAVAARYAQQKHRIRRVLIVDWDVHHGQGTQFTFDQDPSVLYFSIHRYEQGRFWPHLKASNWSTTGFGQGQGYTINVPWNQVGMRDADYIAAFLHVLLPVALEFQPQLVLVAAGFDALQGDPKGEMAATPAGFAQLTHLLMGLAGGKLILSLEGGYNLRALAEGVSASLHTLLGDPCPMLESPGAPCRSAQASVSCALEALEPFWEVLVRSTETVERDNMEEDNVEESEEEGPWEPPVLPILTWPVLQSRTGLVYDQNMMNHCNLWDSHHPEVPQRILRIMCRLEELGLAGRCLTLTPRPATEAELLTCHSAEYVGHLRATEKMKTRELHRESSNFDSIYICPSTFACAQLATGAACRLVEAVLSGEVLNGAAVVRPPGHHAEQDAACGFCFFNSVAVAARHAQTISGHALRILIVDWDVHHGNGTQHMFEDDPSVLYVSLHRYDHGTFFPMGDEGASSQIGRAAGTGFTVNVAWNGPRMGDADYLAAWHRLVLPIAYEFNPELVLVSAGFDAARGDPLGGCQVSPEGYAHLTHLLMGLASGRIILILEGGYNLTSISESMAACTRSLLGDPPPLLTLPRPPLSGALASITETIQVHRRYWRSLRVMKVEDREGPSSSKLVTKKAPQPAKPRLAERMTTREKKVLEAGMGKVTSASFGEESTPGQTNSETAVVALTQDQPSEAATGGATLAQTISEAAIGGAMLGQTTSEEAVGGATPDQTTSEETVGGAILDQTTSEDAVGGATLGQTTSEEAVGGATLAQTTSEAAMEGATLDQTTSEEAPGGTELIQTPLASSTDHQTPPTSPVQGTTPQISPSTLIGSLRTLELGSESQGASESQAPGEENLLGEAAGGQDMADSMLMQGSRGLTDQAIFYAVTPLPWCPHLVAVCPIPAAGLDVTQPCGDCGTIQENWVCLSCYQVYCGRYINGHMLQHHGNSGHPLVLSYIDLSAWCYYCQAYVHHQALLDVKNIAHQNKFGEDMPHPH

[3] = target: T4, Polyamine deacetylase HDAC10 (Homo sapiens, UniProt Q969S8); experiment: Inhibition of HDAC10 (unknown origin); in short: as §2
T4 sequence (Q969S8 whole entry): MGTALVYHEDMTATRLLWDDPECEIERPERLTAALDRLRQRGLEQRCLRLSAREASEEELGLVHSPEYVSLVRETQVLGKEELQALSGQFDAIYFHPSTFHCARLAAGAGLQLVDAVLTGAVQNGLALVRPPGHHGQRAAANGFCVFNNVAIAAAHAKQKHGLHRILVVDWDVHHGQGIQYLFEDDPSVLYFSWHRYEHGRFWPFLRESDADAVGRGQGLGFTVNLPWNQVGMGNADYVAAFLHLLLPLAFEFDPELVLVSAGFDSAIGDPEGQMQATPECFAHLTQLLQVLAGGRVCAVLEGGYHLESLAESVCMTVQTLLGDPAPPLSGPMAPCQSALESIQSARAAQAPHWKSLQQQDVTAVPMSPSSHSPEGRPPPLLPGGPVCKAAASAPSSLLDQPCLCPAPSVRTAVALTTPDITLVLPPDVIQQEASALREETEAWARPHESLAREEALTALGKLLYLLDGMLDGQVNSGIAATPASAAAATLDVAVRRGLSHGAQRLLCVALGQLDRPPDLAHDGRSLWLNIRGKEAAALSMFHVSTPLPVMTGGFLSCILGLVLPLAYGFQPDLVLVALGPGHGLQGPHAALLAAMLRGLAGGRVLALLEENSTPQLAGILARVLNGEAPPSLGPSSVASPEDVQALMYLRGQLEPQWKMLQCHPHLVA

Histone deacetylase 11 = target: T5, Histone deacetylase 11 (Homo sapiens, UniProt Q96DB2); experiment: Inhibition of HDAC11 (unknown origin); in short: as §2
T5 sequence (Q96DB2 whole entry): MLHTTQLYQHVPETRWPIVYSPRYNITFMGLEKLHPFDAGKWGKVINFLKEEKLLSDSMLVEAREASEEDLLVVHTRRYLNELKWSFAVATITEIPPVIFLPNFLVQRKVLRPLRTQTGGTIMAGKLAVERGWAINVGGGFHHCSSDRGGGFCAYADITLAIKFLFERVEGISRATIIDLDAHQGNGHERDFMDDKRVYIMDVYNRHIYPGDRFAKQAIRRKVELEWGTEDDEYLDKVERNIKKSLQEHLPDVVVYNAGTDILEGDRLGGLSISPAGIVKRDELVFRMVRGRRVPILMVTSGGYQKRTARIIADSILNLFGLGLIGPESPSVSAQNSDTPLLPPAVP

K562 [4] = experiment: Antiproliferative activity against human K562 cells at 10 to 100 uM after 24 to 72 hrs; assay type: functional, cell-based
In short: (§3)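 K-562 (chronic myeloid leukemia) and U-937 (histiocytic lymphoma) cells were exposed to the indicated compound concentrations. Proliferation and viability were scored separately at 24, 48 and 72 h. Data are mean ± SD of three independent cultures.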

U-937 [5] = experiment: Antiproliferative activity against human U937 cells at 10 to 100 uM after 24 to 72 hrs; assay type: functional, cell-based; in short: as §3
PBMC = experiment: Cytotoxicity against human PBMC assessed as reduction in cell viability at 10 to 100 uM after 24 to 48 hrs
U-937 [6] = experiment: Cytotoxicity against human U937 cells assessed as reduction in cell viability at 10 to 100 uM after 24 to 72 hrs; assay type: functional, cell-based; in short: as §3
U-937 [7] = experiment: Antiproliferative activity against human U937 cells at 10 to 100 uM after 72 hrs; assay type: functional, cell-based; in short: as §3
U-937 [8] = experiment: Antiproliferative activity against human U937 cells at 10 to 100 uM after 24 to 48 hrs; assay type: functional, cell-based; in short: as §3
K562 [9] = experiment: Cytotoxicity against human K562 cells assessed as reduction in cell viability at 10 to 100 uM after 24 to 72 hrs; assay type: functional, cell-based; in short: as §3
[10] = target: T1, Histone deacetylase (Homo sapiens); experiment: Increase in HDAC activity in human K562 cells nuclear extracts at 100 uM; assay type: cell-based; in short: as §1

Q: With `COc1ccc2cc(C(=O)/C=C/c3ccc(OC)c(OC)c3)c(=O)oc2c1` as the compound, how does the inhibition [1] read?
A: < 10%

Q: `COc1ccc2cc(C(=O)/C=C/C=C/c3ccc(O)c(OC)c3)c(=O)oc2c1` was tested. Which inhibition [1] did it give?
A: < 10%

Q: Which results are given for `COc1ccc2cc(C(=O)/C=C/C=C/c3ccc(OC)c(OC)c3)c(=O)oc2c1`?
A: inhibition [1]: 50%; IC50 (Histone deacetylase 1): 59 µM; IC50 (Histone deacetylase 2): 33 µM; IC50 (Histone deacetylase 3): 12 µM; IC50 (Histone deacetylase 8): 28 µM; IC50 [2]: 32 µM; IC50 [3]: 85 µM; IC50 (Histone deacetylase 11): 74 µM; inhibition (K562 [4]): Active; inhibition (U-937 [5]): Active; Activity (PBMC): Non-toxic

Q: How did the inhibition [1] turn out when `COc1ccc(/C=C/C(=O)c2cc3ccc(OC)cc3oc2=O)cc1` was run?
A: < 10%

Q: For `COc1ccc(/C=C/C(=O)c2cc(=O)oc3cc(OC)ccc23)cc1`, which inhibition [1] is on record?
A: 20%

Q: And the inhibition (K562 [4])?
A: Active

Q: And the inhibition (U-937 [5])?
A: Active

Q: What about the inhibition (U-937 [6]) of the same compound?
A: Active

Q: What about the Activity (PBMC) of the same compound?
A: Non-toxic

Q: `COc1ccc2cc(C(C)=O)c(=O)oc2c1` was tested. Which inhibition [1] did it give?
A: 20%

Q: And the inhibition (K562 [4])?
A: inactive

Q: And the inhibition (U-937 [7])?
A: Active

Q: What about the inhibition (U-937 [8]) of the same compound?
A: inactive

Q: And the Activity (K562 [9])?
A: inactive

Q: And the Activity (PBMC)?
A: Non-toxic

Q: For `O=C(/C=C/C=C/c1ccccc1)c1cc2ccccc2oc1=O`, which inhibition [1] is on record?
A: < 10%

Q: Which inhibition [1] does the source give for `O=C(/C=C/c1ccccc1)c1cc2ccccc2oc1=O` here?
A: < 10%

Q: Which results are given for `COc1ccc(/C=C/C=C/C(=O)c2cc3ccc(OC)cc3oc2=O)cc1`?
A: inhibition [1]: 30%; inhibition (K562 [4]): Active; inhibition (U-937 [5]): Active; Activity (PBMC): Non-toxic

Q: Which inhibition (K562 [4]) does the source give for `COc1ccc(/C=C/C=O)cc1OC` [3,4-DIMETHOXY CINNAMALDEHYDE] here?
A: inactive

Q: What about the Activity [10] of the same compound?
A: 80%

Q: And the inhibition (U-937 [7])?
A: Active

Q: What about the inhibition (U-937 [8]) of the same compound?
A: inactive

Q: And the Activity (K562 [9])?
A: inactive

Q: And the Activity (PBMC)?
A: Non-toxic
